Assay results as given in ChEMBL document CHEMBL1138051, “Photodynamic therapy agent with a built-in apoptosis sensor for evaluating its own therapeutic outcome in situ” (2006).

What was measured:
Assay type in all cases: functional
HepG2 [1] = test: Viability of human HepG2 cells at 30 uM relative to control by MTT assay; details: read-out: Survival
Outline: (§1)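 HepG2 cells seeded 50000/well in complete DMEM and grown overnight at 37 °C. They were then exposed for 20 h to drug in DMEM with 0.8% BSA and rinsed. Cells were kept in dark with no illumination, then incubated 24 h at 37 °C. MTT 0.5 mg/mL was given for 2 h and solubilised in 70% 2-propanol/0.1 M HCl, with A570 read. Viability is relative to untreated cells (100%), 3 wells/condition, 3-8 experiments, mean ± standard error.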

HepG2 [2] = test: Viability of human HepG2 cells at 1 uM relative to control by MTT assay; details: read-out: Survival; outline: as §1
HepG2 [3] = test: Viability of human HepG2 cells in presence of 5 J/cm2 light at 30 uM relative to control by MTT assay; details: HepG2, light or radiation study, read-out: Survival
Outline: (§2)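 HepG2 cells were plated 50000/well, grown overnight, then loaded 20 h with drug in DMEM/0.8% BSA. After rinsing into complete DMEM they were irradiated with a 670 nm laser at 20 mW/cm2 fluence rate. They were then incubated 24 h at 37 °C, given MTT 0.5 mg/mL for 2 h, solubilised in acidified 2-propanol, and A570 was read. Viability is versus untreated cells (100%), 3 wells/condition, 3-8 experiments, mean ± standard error.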

HepG2 [4] = test: Viability of human HepG2 cells in presence of 5 J/cm2 light at 15 uM relative to control by MTT assay; details: HepG2, light or radiation study, read-out: Survival; outline: as §2
HepG2 [5] = test: Viability of human HepG2 cells at 5 uM relative to control by MTT assay; details: read-out: Survival; outline: as §1
HepG2 [6] = test: Viability of human HepG2 cells in presence of 7.5 J/cm2 light at 1 uM relative to control by MTT assay; details: HepG2, light or radiation study, read-out: Survival; outline: as §2
HepG2 [7] = test: Viability of human HepG2 cells at 15 uM relative to control by MTT assay; details: read-out: Survival; outline: as §1
HepG2 [8] = test: Viability of human HepG2 cells in presence of 7.5 J/cm2 light at 5 uM relative to control by MTT assay; details: HepG2, light or radiation study, read-out: Survival; outline: as §2
HepG2 [9] = test: Viability of human HepG2 cells in presence of 7.5 J/cm2 light at 30 uM relative to control by MTT assay; details: HepG2, light or radiation study, read-out: Survival; outline: as §2
HepG2 [10] = test: Viability of human HepG2 cells in presence of 1 J/cm2 light at 1 uM relative to control by MTT assay; details: HepG2, light or radiation study, read-out: Survival; outline: as §2
HepG2 [11] = test: Viability of human HepG2 cells in presence of 5 J/cm2 light at 5 uM relative to control by MTT assay; details: HepG2, light or radiation study, read-out: Survival; outline: as §2
HepG2 [12] = test: Viability of human HepG2 cells in presence of 5 J/cm2 light at 1 uM relative to control by MTT assay; details: HepG2, light or radiation study, read-out: Survival; outline: as §2
HepG2 [13] = test: Viability of human HepG2 cells in presence of 1 J/cm2 light at 15 uM relative to control by MTT assay; details: HepG2, light or radiation study, read-out: Survival; outline: as §2
HepG2 [14] = test: Viability of human HepG2 cells in presence of 1 J/cm2 light at 5 uM relative to control by MTT assay; details: HepG2, light or radiation study, read-out: Survival; outline: as §2
HepG2 [15] = test: Viability of human HepG2 cells in presence of 7.5 J/cm2 light at 15 uM relative to control by MTT assay; details: HepG2, light or radiation study, read-out: Survival; outline: as §2
HepG2 [16] = test: Viability of human HepG2 cells in presence of 1 J/cm2 light at 30 uM relative to control by MTT assay; details: HepG2, light or radiation study, read-out: Survival; outline: as §2

What does the source list for C=Cc1c(C)c2cc3[nH]c(c4c5nc(cc6nc(cc1[nH]2)C(C)=C6CC)C(C)=C5C(=O)C4)[C@@](C)(CCC(=O)NCC(=O)N[C@@H](CC(=O)O)C(=O)N[C@@H](CCC(=O)O)C(=O)N[C@H](C(=O)N[C@@H](CC(=O)O)C(=O)NCC(=O)N[C@@H](CO)C(=O)NCC(=O)N[C@@H](CCCCNC(=O)CCCN(C)c1ccc(/N=N/c2ccc4nc5ccc(N(CC)CC)cc5[n+](-c5ccccc5)c4c2)cc1)C(=O)O)C(C)C)C3(C)C?
viability at 30 µM (HepG2 [1]): 117%; viability at 1 µM (HepG2 [2]): 106%; viability at 30 µM (HepG2 [3]): 7%; viability at 15 µM (HepG2 [4]): 11%; viability at 5 µM (HepG2 [5]): 105%; viability at 1 µM (HepG2 [6]): 6%; viability at 15 µM (HepG2 [7]): 108%; viability at 5 µM (HepG2 [8]): 4%; viability at 30 µM (HepG2 [9]): 4%; viability at 1 µM (HepG2 [10]): 90%; viability at 5 µM (HepG2 [11]): 20%; viability at 1 µM (HepG2 [12]): 58%; viability at 15 µM (HepG2 [13]): 56%; viability at 5 µM (HepG2 [14]): 86%; viability at 15 µM (HepG2 [15]): 5%; viability at 30 µM (HepG2 [16]): 41%
